Experimental data taken from ChEMBL document CHEMBL4261518, “Side chain-functionalized aniline-derived ursolic acid derivatives as multidrug resistance reversers that block the nuclear factor-kappa B (NF-κB) pathway and cell proliferation” (Medchemcomm, 2017).

Columns and labels:
L02 = assay: Cytotoxicity against human HL7702 cells after 48 hrs by MTT assay; assay type: cell-based; settings: L02, 48 h
Procedure, shortened: (§1)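 Cells grown overnight in DMEM + 10% FBS at 37 °C under 5% CO2, then given a range of compound concentrations for 48 h. MTT added for about 4 h, medium replaced by DMSO, absorbance read at 570/630 nm. IC50 reported as mean ± SD of five independent experiments.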

MGC-803 = assay: Cytotoxicity against human MGC803 cells after 48 hrs by MTT assay; assay type: functional, cell-based; settings: MGC-803, 48 h; procedure, shortened: as §1
T-24 = assay: Cytotoxicity against human T24 cells after 48 hrs by MTT assay; assay type: functional, cell-based; settings: T-24, 48 h; procedure, shortened: as §1
[1] = Inhibition of TNFalpha-induced NF-kB (unknown origin) activation expressed in human NCI-H460 cells after 7 hrs by luciferase reporter gene assay; assay type: cell-based; settings: NCI-H460, 7 h
Procedure, shortened: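 NCI-H460 cells transiently co-transfected with pNF-κB-Luc reporter and pSV-β-galactosidase internal control by lipofectamine. Medium changed after 6 h, then 6 h further culture. TNF-α (15 ng ml–1) plus compound given together for 7 h. Luciferase ratio to TNF-α-only cells, corrected for non-TNF background and viability. IC50 from sigmoidal variable-slope fit.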

[2] = Cytotoxicity against human SPCA2 cells after 48 hrs by MTT assay; assay type: functional, cell-based; settings: SPCA2, 48 h; procedure, shortened: as §1
NCI-H460 [3] = assay: Cytotoxicity against human NCI-H460 cells harboring pNF-kB-Luc assessed as reduction in cell viability after 7 hrs by MTT assay relative to control; design: concentration or dose not given beside the values; settings: nci-h460, 7 h
NCI-H460 [4] = assay: Cytotoxicity against human NCI-H460 cells after 48 hrs by MTT assay; assay type: functional, cell-based; settings: NCI-H460, 48 h; procedure, shortened: as §1
A549 = assay: Cytotoxicity against human A549 cells after 48 hrs by MTT assay; assay type: functional, cell-based; settings: A549, 48 h; procedure, shortened: as §1
[5] = Cytotoxicity against human HepG2/DOX cells after 48 hrs by MTT assay; assay type: functional, cell-based; procedure, shortened: as §1
[6] = Resistant factor, ratio of IC50 for human NCI-H460/DOX cells to IC50 for human NCI-H460 cells; assay type: functional
[7] = Cytotoxicity against human NCI-H460/DOX cells after 48 hrs by MTT assay; assay type: functional, cell-based; settings: NCI-H460, 48 h; procedure, shortened: as §1
HepG2 = assay: Cytotoxicity against human HepG2 cells after 48 hrs by MTT assay; assay type: functional, cell-based; settings: HepG2, 48 h; procedure, shortened: as §1
[8] = Resistant factor, ratio of IC50 for human HepG2/DOX cells to IC50 for human HepG2 cells; assay type: functional

Row | IC50 [1] | Structure (SMILES) | IC50 (L02) | IC50 (MGC-803) | IC50 (T-24) | IC50 [2] | Activity (NCI-H460 [3]) | IC50 (NCI-H460 [4]) | IC50 (A549) | IC50 [5] | Ratio IC50 [6] | IC50 [7] | IC50 (HepG2) | Ratio IC50 [8]
1 | > 20 µM | COc1ccc(NC(=O)[C@]23CC[C@@H](C)[C@H](C)[C@H]2C2=CC[C@@H]4[C@@]5(C)CCC(=O)C(C)(C)[C@@H]5CC[C@@]4(C)[C@]2(C)CC3)cc1 | > 50 µM | 29.7 µM | 32.5 µM | 21.1 µM | < 5% | 28.1 µM | 39.9 µM | – | – | – | – | –
2 | 10.3 µM | C[C@H]1[C@H](C)CC[C@]2(C(=O)OCC(=O)Nc3ccccc3)CC[C@]3(C)C(=CC[C@@H]4[C@@]5(C)CCC(=O)C(C)(C)[C@@H]5CC[C@]43C)[C@H]12 | > 50 µM | 16.1 µM | 16 µM | 16.3 µM | < 5% | 13.8 µM | 14.1 µM | > 50 µM | 1.94 | 26.6 µM | 24.2 µM | –
3 | > 20 µM | COc1ccc(NC(=O)COC(=O)[C@]23CC[C@@H](C)[C@H](C)[C@H]2C2=CC[C@@H]4[C@@]5(C)CCC(=O)C(C)(C)[C@@H]5CC[C@@]4(C)[C@]2(C)CC3)cc1OC | > 50 µM | 38.2 µM | 27.7 µM | 18.9 µM | < 5% | 22.8 µM | 35.2 µM | – | – | – | – | –
4 | > 20 µM | COc1cc(NC(=O)[C@]23CC[C@@H](C)[C@H](C)[C@H]2C2=CC[C@@H]4[C@@]5(C)CCC(=O)C(C)(C)[C@@H]5CC[C@@]4(C)[C@]2(C)CC3)cc(OC)c1OC | > 50 µM | 40.1 µM | 39.8 µM | 29.9 µM | < 5% | 34.3 µM | 41.2 µM | – | – | – | – | –
5 | > 20 µM | COc1cc(NC(=O)COC(=O)[C@]23CC[C@@H](C)[C@H](C)[C@H]2C2=CC[C@@H]4[C@@]5(C)CCC(=O)C(C)(C)[C@@H]5CC[C@@]4(C)[C@]2(C)CC3)cc(OC)c1OC | > 50 µM | 38.7 µM | 37.8 µM | 27.9 µM | < 5% | 39.6 µM | 35.8 µM | – | – | – | – | –
6 | 10.1 µM | COc1ccc(NC(=O)[C@]23CC[C@@H](C)[C@H](C)[C@H]2C2=CC[C@@H]4[C@@]5(C)CC[C@H](OC(C)=O)C(C)(C)[C@@H]5CC[C@@]4(C)[C@]2(C)CC3)cc1OC | > 50 µM | 27.8 µM | 24.7 µM | 12.9 µM | < 5% | 11.9 µM | 22.9 µM | – | – | – | – | –
7 | > 20 µM | COc1ccc(NC(=O)[C@]23CC[C@@H](C)[C@H](C)[C@H]2C2=CC[C@@H]4[C@@]5(C)CCC(=O)C(C)(C)[C@@H]5CC[C@@]4(C)[C@]2(C)CC3)cc1OC | > 50 µM | 32.5 µM | 37.3 µM | 28.4 µM | < 5% | 30.2 µM | 38.7 µM | – | – | – | – | –
8 | 16 µM | COc1ccc(NC(=O)COC(=O)[C@]23CC[C@@H](C)[C@H](C)[C@H]2C2=CC[C@@H]4[C@@]5(C)CCC(=O)C(C)(C)[C@@H]5CC[C@@]4(C)[C@]2(C)CC3)cc1 | > 50 µM | 27.9 µM | 26.2 µM | 19.4 µM | < 5% | 17.6 µM | 24.6 µM | – | – | – | – | –
9 | 3.64 µM | COc1ccc(NC(=O)[C@]23CC[C@@H](C)[C@H](C)[C@H]2C2=CC[C@@H]4[C@@]5(C)CC[C@H](OC(C)=O)C(C)(C)[C@@H]5CC[C@@]4(C)[C@]2(C)CC3)cc1 | > 50 µM | 25.2 µM | 23.8 µM | 13.7 µM | < 5% | 10.6 µM | 31.1 µM | 47.1 µM | 2.12 | 22.6 µM | 24.5 µM | 1.92
10 | 14.8 µM | COc1cc(NC(=O)[C@]23CC[C@@H](C)[C@H](C)[C@H]2C2=CC[C@@H]4[C@@]5(C)CC[C@H](OC(C)=O)C(C)(C)[C@@H]5CC[C@@]4(C)[C@]2(C)CC3)cc(OC)c1OC | > 50 µM | 37.2 µM | 30.5 µM | 28.7 µM | < 5% | 21.1 µM | 36.5 µM | – | – | – | – | –
11 | 15.2 µM | Cc1ccc(NC(=O)[C@]23CC[C@@H](C)[C@H](C)[C@H]2C2=CC[C@@H]4[C@@]5(C)CCC(=O)C(C)(C)[C@@H]5CC[C@@]4(C)[C@]2(C)CC3)cc1C | > 50 µM | 21.4 µM | 24.6 µM | 22.5 µM | < 5% | 19.4 µM | 20.9 µM | – | – | – | – | –
12 | 16.2 µM | Cc1ccccc1NC(=O)COC(=O)[C@]12CC[C@@H](C)[C@H](C)[C@H]1C1=CC[C@@H]3[C@@]4(C)CCC(=O)C(C)(C)[C@@H]4CC[C@@]3(C)[C@]1(C)CC2 | > 50 µM | 16.2 µM | 17.8 µM | 18.7 µM | < 5% | 14 µM | 16.2 µM | – | – | – | – | –

Continued, compound first:

Row | Structure (SMILES) | IC50 [1] | IC50 (L02) | IC50 (MGC-803) | IC50 (T-24) | IC50 [2] | Activity (NCI-H460 [3]) | IC50 (NCI-H460 [4]) | IC50 (A549) | IC50 [5] | Ratio IC50 [6] | IC50 [7] | IC50 (HepG2) | Ratio IC50 [8]
13 | C[C@H]1[C@H](C)CC[C@]2(C(=O)O)CC[C@]3(C)C(=CC[C@@H]4[C@@]5(C)CC[C@H](O)C(C)(C)[C@@H]5CC[C@]43C)[C@H]12 [URSOLIC ACID] | > 20 µM | > 50 µM | 27.6 µM | – | 30.2 µM | < 5% | 32.2 µM | – | – | – | – | – | –
14 | CC[C@@]1(O)C(=O)OCc2c1cc1n(c2=O)Cc2cc3cc(O)ccc3nc2-1 [HYDROXYCAMPTOTHECIN] | – | 12.8 µM | – | – | 12.6 µM | – | 16.6 µM | 2.75 µM | – | – | – | – | –
15 | Cc1cccc(NC(=O)[C@]23CC[C@@H](C)[C@H](C)[C@H]2C2=CC[C@@H]4[C@@]5(C)CCC(=O)C(C)(C)[C@@H]5CC[C@@]4(C)[C@]2(C)CC3)c1 | – | > 50 µM | > 50 µM | > 50 µM | > 50 µM | – | > 50 µM | > 50 µM | – | – | – | – | –
16 | CC(=O)O[C@H]1CC[C@]2(C)[C@H]3CC=C4[C@@H]5[C@@H](C)[C@H](C)CC[C@]5(C(=O)N5CCN(C)CC5)CC[C@@]4(C)[C@]3(C)CC[C@H]2C1(C)C | 4.8 µM | > 50 µM | 21.6 µM | 25.4 µM | 29.2 µM | < 5% | 21.2 µM | 24.2 µM | > 50 µM | 2.35 | 49.7 µM | 27 µM | –
17 | COc1cccc2c1C(=O)c1c(O)c3c(c(O)c1C2=O)C[C@@](O)(C(=O)CO)C[C@@H]3O[C@H]1C[C@H](N)[C@H](O)[C@H](C)O1 [DOXORUBICIN] | – | – | – | – | – | – | – | – | > 50 µM | – | > 50 µM | 6.91 µM | –
18 | Cc1cccc(NC(=O)COC(=O)[C@]23CC[C@@H](C)[C@H](C)[C@H]2C2=CC[C@@H]4[C@@]5(C)CCC(=O)C(C)(C)[C@@H]5CC[C@@]4(C)[C@]2(C)CC3)c1 | – | > 50 µM | > 50 µM | > 50 µM | > 50 µM | – | > 50 µM | > 50 µM | – | – | – | – | –
19 | COc1cccc(NC(=O)COC(=O)[C@]23CC[C@@H](C)[C@H](C)[C@H]2C2=CC[C@@H]4[C@@]5(C)CCC(=O)C(C)(C)[C@@H]5CC[C@@]4(C)[C@]2(C)CC3)c1 | – | > 50 µM | > 50 µM | > 50 µM | > 50 µM | – | > 50 µM | > 50 µM | – | – | – | – | –
20 | CC(=O)O[C@H]1CC[C@]2(C)[C@H]3CC=C4[C@@H]5[C@@H](C)[C@H](C)CC[C@]5(C(=O)Nc5cccc(C)c5)CC[C@@]4(C)[C@]3(C)CC[C@H]2C1(C)C | – | > 50 µM | > 50 µM | > 50 µM | > 50 µM | – | > 50 µM | > 50 µM | – | – | – | – | –
21 | C[C@H]1[C@H](C)CC[C@]2(C(=O)N3CCN(C)CC3)CC[C@]3(C)C(=CC[C@@H]4[C@@]5(C)CCC(=O)C(C)(C)[C@@H]5CC[C@]43C)[C@H]12 | 15.5 µM | > 50 µM | 25.6 µM | 27.2 µM | 22.4 µM | < 5% | 19.2 µM | 23.4 µM | – | – | – | – | –
22 | COc1cccc(NC(=O)[C@]23CC[C@@H](C)[C@H](C)[C@H]2C2=CC[C@@H]4[C@@]5(C)CC[C@H](OC(C)=O)C(C)(C)[C@@H]5CC[C@@]4(C)[C@]2(C)CC3)c1 | – | > 50 µM | > 50 µM | > 50 µM | > 50 µM | – | > 50 µM | > 50 µM | – | – | – | – | –
